Converted amounts (≈) assume the structure as drawn.
Legend:
Format in all cases: functional
[1] = tested on: Mycolicibacterium smegmatis; assay: Antibacterial activity against Mycobacterium smegmatis harboring 23S rRNA G2032C mutant after 24 generation times
Procedure, shortened: (§1)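 M. smegmatis SMR5 strains with one rRNA operon on a plasmid integrated at attB, grown in LB + 0.05% Tween 80 at 37°C to visible growth, diluted to OD600 0.02, and mixed 1:1 with 2-fold antibiotic dilutions. Tested ranges were linezolid 0.125–64 μg/ml and chloramphenicol, clindamycin, valnemulin 1–512 μg/ml. Incubation ran 37°C for 24 generation times of each strain. MIC was the lowest concentration with complete visual inhibition. Parent/wild-type controls were on each plate.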

[2] = tested on: Mycolicibacterium smegmatis; assay: Antibacterial activity against Mycobacterium smegmatis harboring 23S rRNA C2571G mutant after 24 generation times; procedure, shortened: as §1
[3] = tested on: Mycolicibacterium smegmatis; assay: Antibacterial activity against Mycobacterium smegmatis harboring 23S rRNA A2058G mutant after 24 generation times; procedure, shortened: as §1
[4] = tested on: Mycolicibacterium smegmatis; assay: Antibacterial activity against Mycobacterium smegmatis harboring 23S rRNA G2576U mutant after 24 generation times; procedure, shortened: as §1
[5] = tested on: Mycolicibacterium smegmatis; assay: Antibacterial activity against Mycobacterium smegmatis harboring 23S rRNA G2032A, C2499A mutant after 24 generation times; procedure, shortened: as §1
[6] = tested on: Mycolicibacterium smegmatis; assay: Antibacterial activity against Mycobacterium smegmatis harboring 23S rRNA G2032A, U2504G mutant after 24 generation times; procedure, shortened: as §1
[7] = tested on: Mycolicibacterium smegmatis; assay: Antibacterial activity against Mycobacterium smegmatis harboring 23S rRNA C2612A mutant after 24 generation times; procedure, shortened: as §1
[8] = tested on: Mycolicibacterium smegmatis; assay: Antibacterial activity against Mycobacterium smegmatis harboring 23S rRNA C2499A2 mutant after 24 generation times; procedure, shortened: as §1
[9] = tested on: Mycolicibacterium smegmatis; assay: Antibacterial activity against Mycobacterium smegmatis harboring 23S rRNA A2503G mutant after 24 generation times; procedure, shortened: as §1
[10] = tested on: Mycolicibacterium smegmatis; assay: Antibacterial activity against Mycobacterium smegmatis harboring 23S rRNA G2032A mutant after 24 generation times; procedure, shortened: as §1
[11] = tested on: Mycolicibacterium smegmatis; assay: Antibacterial activity against Mycobacterium smegmatis harboring 23S rRNA C2499U mutant after 24 generation times; procedure, shortened: as §1
[12] = tested on: Mycolicibacterium smegmatis; assay: Antibacterial activity against Mycobacterium smegmatis harboring 23S rRNA C2055A mutant after 24 generation times; procedure, shortened: as §1
[13] = tested on: Mycolicibacterium smegmatis; assay: Antibacterial activity against wild type Mycobacterium smegmatis after 24 generation times; procedure, shortened: as §1
[14] = tested on: Mycolicibacterium smegmatis; assay: Antibacterial activity against Mycobacterium smegmatis harboring 23S rRNA U2504G mutant after 24 generation times; procedure, shortened: as §1
[15] = tested on: Mycolicibacterium smegmatis; assay: Antibacterial activity against Mycobacterium smegmatis harboring 23S rRNA C2055A, U2504G mutant after 24 generation times; procedure, shortened: as §1
[16] = tested on: Mycolicibacterium smegmatis; assay: Antibacterial activity against Mycobacterium smegmatis harboring 23S rRNA A2572U1 mutant after 24 generation times; procedure, shortened: as §1
[17] = tested on: Mycolicibacterium smegmatis; assay: Antibacterial activity against Mycobacterium smegmatis harboring 23S rRNA C2055A, A2572U mutant after 24 generation times; procedure, shortened: as §1
[18] = tested on: Mycolicibacterium smegmatis; assay: Antibacterial activity against Mycobacterium smegmatis harboring 23S rRNA G2505A mutant after 24 generation times; procedure, shortened: as §1
[19] = tested on: Mycolicibacterium smegmatis; assay: Antibacterial activity against Mycobacterium smegmatis SZ558 after 24 generation times; procedure, shortened: as §1
[20] = tested on: Mycolicibacterium smegmatis; assay: Antibacterial activity against Mycobacterium smegmatis harboring 23S rRNA A2453U mutant after 24 generation times; procedure, shortened: as §1

| Compound | MIC [1] | MIC [2] | MIC [3] | MIC [4] | MIC [5] | MIC [6] | MIC [7] | MIC [8] | MIC [9] | MIC [10] | MIC [11] | MIC [12] | MIC [13] | MIC [14] | MIC [15] | MIC [16] | MIC [17] | MIC [18] | MIC [19] | MIC [20] |
| --- | --- | --- | --- | --- | --- | --- | --- | --- | --- | --- | --- | --- | --- | --- | --- | --- | --- | --- | --- | --- |
| O=C(N[C@H](CO)[C@H](O)c1ccc([N+](=O)[O-])cc1)C(Cl)Cl [CHLORAMPHENICOL] | 32 µg/mL (≈ 99 µM) | 32 µg/mL (≈ 99 µM) | 32 µg/mL (≈ 99 µM) | 256 µg/mL (≈ 792 µM) | 64 µg/mL (≈ 198 µM) | 256 µg/mL (≈ 792 µM) | 64 µg/mL (≈ 198 µM) | 32 µg/mL (≈ 99 µM) | 128 µg/mL (≈ 396 µM) | 32 µg/mL (≈ 99 µM) | 32 µg/mL (≈ 99 µM) | 32 µg/mL (≈ 99 µM) | 32 µg/mL (≈ 99 µM) | 512 µg/mL (≈ 1580 µM) | 128 µg/mL (≈ 396 µM) | 8 µg/mL (≈ 24.8 µM) | 64 µg/mL (≈ 198 µM) | 128 µg/mL (≈ 396 µM) | 32 µg/mL (≈ 99 µM) | 32 µg/mL (≈ 99 µM) |
| CCC[C@@H]1C[C@@H](C(=O)N[C@@H]([C@H]2O[C@H](SC)[C@H](O)[C@@H](O)[C@H]2O)[C@H](C)Cl)N(C)C1 [CLINDAMYCIN] | 128 µg/mL (≈ 301 µM) | 16 µg/mL (≈ 37.6 µM) | > 1030 µg/mL | 64 µg/mL (≈ 151 µM) | 16 µg/mL (≈ 37.6 µM) | 16 µg/mL (≈ 37.6 µM) | 16 µg/mL (≈ 37.6 µM) | 16 µg/mL (≈ 37.6 µM) | 8 µg/mL (≈ 18.8 µM) | 32 µg/mL (≈ 75.3 µM) | 16 µg/mL (≈ 37.6 µM) | 32 µg/mL (≈ 75.3 µM) | 16 µg/mL (≈ 37.6 µM) | 16 µg/mL (≈ 37.6 µM) | 16 µg/mL (≈ 37.6 µM) | 16 µg/mL (≈ 37.6 µM) | 512 µg/mL (≈ 1200 µM) | 16 µg/mL (≈ 37.6 µM) | 16 µg/mL (≈ 37.6 µM) | 32 µg/mL (≈ 75.3 µM) |
| CC(=O)NC[C@H]1CN(c2ccc(N3CCOCC3)c(F)c2)C(=O)O1 [LINEZOLID] | 4 µg/mL (≈ 11.9 µM) | 4 µg/mL (≈ 11.9 µM) | 2 µg/mL (≈ 5.93 µM) | 64 µg/mL (≈ 190 µM) | 8 µg/mL (≈ 23.7 µM) | 64 µg/mL (≈ 190 µM) | 4 µg/mL (≈ 11.9 µM) | 2 µg/mL (≈ 5.93 µM) | 8 µg/mL (≈ 23.7 µM) | 2 µg/mL (≈ 5.93 µM) | 2 µg/mL (≈ 5.93 µM) | 0.5 µg/mL (≈ 1.48 µM) | 2 µg/mL (≈ 5.93 µM) | 8 µg/mL (≈ 23.7 µM) | 32 µg/mL (≈ 94.9 µM) | 4 µg/mL (≈ 11.9 µM) | 64 µg/mL (≈ 190 µM) | 16 µg/mL (≈ 47.4 µM) | 2 µg/mL (≈ 5.93 µM) | 4 µg/mL (≈ 11.9 µM) |
| C=C[C@]1(C)C[C@@H](OC(=O)CSC(C)(C)CNC(=O)[C@H](N)C(C)C)[C@]2(C)[C@H](C)CC[C@]3(CCC(=O)[C@H]32)[C@@H](C)[C@@H]1O [VALNEMULIN] | 128 µg/mL (≈ 227 µM) | 32 µg/mL (≈ 56.7 µM) | 64 µg/mL (≈ 113 µM) | 32 µg/mL (≈ 56.7 µM) | 128 µg/mL (≈ 227 µM) | 128 µg/mL (≈ 227 µM) | 32 µg/mL (≈ 56.7 µM) | 64 µg/mL (≈ 113 µM) | 32 µg/mL (≈ 56.7 µM) | 128 µg/mL (≈ 227 µM) | 32 µg/mL (≈ 56.7 µM) | 64 µg/mL (≈ 113 µM) | 32 µg/mL (≈ 56.7 µM) | 64 µg/mL (≈ 113 µM) | 64 µg/mL (≈ 113 µM) | 128 µg/mL (≈ 227 µM) | 128 µg/mL (≈ 227 µM) | 32 µg/mL (≈ 56.7 µM) | 32 µg/mL (≈ 56.7 µM) | 64 µg/mL (≈ 113 µM) |

Reference: ChEMBL document CHEMBL1687780, “Mutations in 23S rRNA at the peptidyl transferase center and their relationship to linezolid binding and cross-resistance” (2010)
